Laboratory results: ChEMBL document CHEMBL3259575, “Evaluation of a large library of (thiazol-2-yl)hydrazones and analogues as histone acetyltransferase inhibitors: enzyme and cellular studies” (2014)

Tests used:
[1] = molecular target: Histone acetyltransferase KAT2B (Homo sapiens) (UniProt Q92831); test: Inhibition of recombinant human PCAF catalytic domain (492 to 658 aa) using histone H3 at 100 uM after 1 hr by radiochemical assay in presence of [acetyl-3H]-acetyl coenzyme A
[2] = molecular target: Histone acetyltransferase p300 (Homo sapiens) (UniProt Q09472); test: Inhibition of recombinant human p300 catalytic domain (1284 to 1673 aa) using histone H3 at 100 uM after 1 hr by radiochemical assay in presence of [acetyl-3H]-acetyl coenzyme A
[3] = molecular target: Histone acetyltransferase p300 (Homo sapiens) (UniProt Q09472); test: Inhibition of recombinant human p300 catalytic domain (1284 to 1673 aa) using histone H3 at 200 uM after 1 hr by radiochemical assay in presence of [acetyl-3H]-acetyl coenzyme A
[4] = molecular target: Histone acetyltransferase p300 (Homo sapiens) (UniProt Q09472); test: Inhibition of recombinant human p300 catalytic domain (1284 to 1673 aa) using histone H3 at 400 uM after 1 hr by radiochemical assay in presence of [acetyl-3H]-acetyl coenzyme A
HCT-116 = test: Induction of apoptosis in human HCT116 cells at 100 uM after 30 hrs by FACS analysis relative to control; assay type: functional
How it was run: (§1)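 Cells cultured at 37 °C, 5% CO2 in RPMI-1640 plus 10% heat-inactivated FBS and antibiotics; treated 30 h; apoptosis read by FACS as the pre-G1 population, compared with untreated control.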

U-937 = test: Induction of apoptosis in human U937 cells at 100 uM after 30 hrs by FACS analysis relative to control; assay type: functional; how it was run: as §1

Chain of Histone acetyltransferase p300 (Homo sapiens) (Q09472 whole entry, the tested form may be a part): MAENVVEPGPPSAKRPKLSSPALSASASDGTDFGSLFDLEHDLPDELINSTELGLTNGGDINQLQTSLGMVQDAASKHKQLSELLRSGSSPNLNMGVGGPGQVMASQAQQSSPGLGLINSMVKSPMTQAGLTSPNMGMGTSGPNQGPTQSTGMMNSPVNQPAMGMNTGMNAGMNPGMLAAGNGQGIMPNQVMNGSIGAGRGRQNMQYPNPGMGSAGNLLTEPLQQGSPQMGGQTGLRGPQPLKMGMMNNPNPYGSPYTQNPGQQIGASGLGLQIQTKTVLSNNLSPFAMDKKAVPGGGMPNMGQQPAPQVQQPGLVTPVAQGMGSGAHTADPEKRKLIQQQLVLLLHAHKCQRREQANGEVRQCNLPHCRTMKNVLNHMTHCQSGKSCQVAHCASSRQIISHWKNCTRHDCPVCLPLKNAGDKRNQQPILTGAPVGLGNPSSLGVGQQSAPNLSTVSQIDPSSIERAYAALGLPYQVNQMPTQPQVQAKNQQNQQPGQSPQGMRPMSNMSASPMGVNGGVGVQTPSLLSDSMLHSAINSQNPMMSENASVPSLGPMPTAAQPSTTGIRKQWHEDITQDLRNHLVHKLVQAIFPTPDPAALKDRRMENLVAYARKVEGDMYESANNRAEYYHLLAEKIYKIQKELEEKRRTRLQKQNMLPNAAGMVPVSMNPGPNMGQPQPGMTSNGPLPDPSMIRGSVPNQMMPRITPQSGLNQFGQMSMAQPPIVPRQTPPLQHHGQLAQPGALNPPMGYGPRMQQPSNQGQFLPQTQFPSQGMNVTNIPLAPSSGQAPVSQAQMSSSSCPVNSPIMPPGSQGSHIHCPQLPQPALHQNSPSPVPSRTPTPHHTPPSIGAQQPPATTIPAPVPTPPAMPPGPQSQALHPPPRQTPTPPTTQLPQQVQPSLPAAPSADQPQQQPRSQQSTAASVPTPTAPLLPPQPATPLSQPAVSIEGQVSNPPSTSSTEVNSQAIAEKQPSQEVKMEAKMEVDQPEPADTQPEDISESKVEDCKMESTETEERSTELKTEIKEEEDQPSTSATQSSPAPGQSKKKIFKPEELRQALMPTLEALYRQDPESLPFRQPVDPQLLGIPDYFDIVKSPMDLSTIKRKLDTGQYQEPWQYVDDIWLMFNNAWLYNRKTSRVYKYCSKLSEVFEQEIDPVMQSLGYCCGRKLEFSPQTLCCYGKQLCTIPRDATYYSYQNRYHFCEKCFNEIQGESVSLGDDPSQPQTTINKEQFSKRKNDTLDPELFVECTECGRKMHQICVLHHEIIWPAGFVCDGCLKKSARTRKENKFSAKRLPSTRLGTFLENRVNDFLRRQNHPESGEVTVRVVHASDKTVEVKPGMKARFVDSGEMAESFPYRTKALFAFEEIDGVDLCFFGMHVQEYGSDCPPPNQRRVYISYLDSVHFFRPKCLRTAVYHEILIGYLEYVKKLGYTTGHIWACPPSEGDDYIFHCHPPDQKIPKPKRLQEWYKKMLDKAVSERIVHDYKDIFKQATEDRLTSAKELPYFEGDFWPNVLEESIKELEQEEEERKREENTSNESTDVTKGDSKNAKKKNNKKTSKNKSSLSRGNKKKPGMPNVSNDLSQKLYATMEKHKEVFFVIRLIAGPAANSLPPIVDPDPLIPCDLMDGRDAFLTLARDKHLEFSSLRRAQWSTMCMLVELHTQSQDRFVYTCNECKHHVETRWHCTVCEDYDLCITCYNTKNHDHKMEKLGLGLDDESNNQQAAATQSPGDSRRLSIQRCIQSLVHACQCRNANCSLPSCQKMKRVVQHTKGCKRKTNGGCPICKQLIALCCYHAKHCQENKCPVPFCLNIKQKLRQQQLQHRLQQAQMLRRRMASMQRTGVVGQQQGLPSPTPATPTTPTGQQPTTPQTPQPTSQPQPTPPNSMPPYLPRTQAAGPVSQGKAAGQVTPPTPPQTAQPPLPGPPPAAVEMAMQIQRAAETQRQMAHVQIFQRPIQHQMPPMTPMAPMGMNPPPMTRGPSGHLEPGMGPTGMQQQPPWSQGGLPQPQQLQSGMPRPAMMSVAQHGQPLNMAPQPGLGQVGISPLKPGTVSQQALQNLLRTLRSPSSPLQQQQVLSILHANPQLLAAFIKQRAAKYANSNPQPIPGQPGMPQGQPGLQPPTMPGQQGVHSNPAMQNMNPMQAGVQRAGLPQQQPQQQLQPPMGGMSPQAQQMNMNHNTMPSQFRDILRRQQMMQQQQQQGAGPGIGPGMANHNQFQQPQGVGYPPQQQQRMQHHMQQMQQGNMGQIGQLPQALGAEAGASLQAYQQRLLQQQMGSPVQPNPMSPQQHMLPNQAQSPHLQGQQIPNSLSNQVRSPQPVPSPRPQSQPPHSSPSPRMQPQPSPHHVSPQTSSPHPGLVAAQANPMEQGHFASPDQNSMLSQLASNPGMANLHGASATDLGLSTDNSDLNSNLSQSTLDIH
Chain of Histone acetyltransferase KAT2B (Homo sapiens) (Q92831 whole entry, looked up, the tested form may be a part): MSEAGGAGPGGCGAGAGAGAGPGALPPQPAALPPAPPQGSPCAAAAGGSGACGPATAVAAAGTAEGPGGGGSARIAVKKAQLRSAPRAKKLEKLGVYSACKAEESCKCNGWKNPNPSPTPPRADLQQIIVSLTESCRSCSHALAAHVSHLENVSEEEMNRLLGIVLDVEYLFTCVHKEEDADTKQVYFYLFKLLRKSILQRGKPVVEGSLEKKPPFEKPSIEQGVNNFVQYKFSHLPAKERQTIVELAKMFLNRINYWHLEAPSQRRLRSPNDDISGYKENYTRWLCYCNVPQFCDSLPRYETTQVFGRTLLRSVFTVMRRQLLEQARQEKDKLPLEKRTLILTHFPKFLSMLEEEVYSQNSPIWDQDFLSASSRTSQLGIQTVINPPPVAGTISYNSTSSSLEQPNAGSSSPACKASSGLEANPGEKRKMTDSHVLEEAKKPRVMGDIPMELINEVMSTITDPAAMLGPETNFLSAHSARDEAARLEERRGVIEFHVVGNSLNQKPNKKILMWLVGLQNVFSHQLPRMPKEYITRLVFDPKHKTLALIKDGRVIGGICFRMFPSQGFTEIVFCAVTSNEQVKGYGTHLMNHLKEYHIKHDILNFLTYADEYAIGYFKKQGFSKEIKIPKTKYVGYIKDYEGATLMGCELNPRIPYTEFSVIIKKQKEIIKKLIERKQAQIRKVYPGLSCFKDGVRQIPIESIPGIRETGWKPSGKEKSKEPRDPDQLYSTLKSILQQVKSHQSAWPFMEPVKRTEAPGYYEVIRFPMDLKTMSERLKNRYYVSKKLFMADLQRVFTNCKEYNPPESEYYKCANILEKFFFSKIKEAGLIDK

Row | Compound | inhibition [1] | inhibition [2] | inhibition [3] | inhibition [4] | Activity (HCT-116) | Activity (U-937)
1 | C/C(=N/Nc1nc(-c2ccc(Cl)cc2)cs1)C1CCCCC1 | 8% | 3% |  |  |  | 
2 | CC(C)=NNc1nc(-c2ccc(Cl)cc2)cc(=O)[nH]1 |  | 7% |  |  |  | 
3 | Clc1ccc(-c2csc(N/N=C\c3cccnc3)n2)cc1 | 17% | 28% |  |  |  | 
4 | CCC(CC)=NNc1nc(-c2ccc(Cl)cc2)cs1 | 10% | 35% |  |  |  | 
5 | Clc1ccc(-c2csc(N/N=C\c3ccco3)n2)cc1 | 9% | 15% |  |  |  | 
6 | Clc1ccc(-c2csc(N/N=C\c3cccc4ccccc34)n2)cc1 | 0% | 9% |  |  |  | 
7 | CCOC(=O)c1csc(NN=C2CCCC2)n1 | 5% | 19% |  |  |  | 
8 | O=c1cc(-c2ccc(Br)cc2)nc(NN=C2CCCC2)[nH]1 |  | 9% |  |  |  | 
9 | CC(C)=NNc1nc(-c2ccc(Cl)cc2)cs1 | 1% | 31% | 45% | 60% |  | 
10 | CC(C)=NNc1nc(-c2cc3ccccc3oc2=O)cs1 | 12% | 32% | 46% | 56% |  | 
11 | CCCC/C(C)=N/Nc1nc(-c2ccc(Cl)cc2)cs1 | 8% | 0% |  |  |  | 
12 | CCOC(=O)c1csc(NN=C(C)C)n1 | 0% | 22% |  |  |  | 
13 | Nc1nc(-c2ccc(Cl)cc2)cs1 | 0% | 31% |  |  |  | 
14 | C/C(=N/Nc1nc(-c2ccc(Cl)cc2)cs1)c1nccs1 | 10% | 46% | 55% | 67% |  | 
15 | Clc1ccc(-c2csc(N/N=C\c3ccc4c(c3)OCO4)n2)cc1 | 0% | 11% |  |  |  | 
16 | Clc1ccc(-c2csc(N/N=C\c3cccs3)n2)cc1 | 4% | 13% |  |  |  | 
17 | C/C(=N/Nc1nc(-c2ccc(Cl)cc2)cs1)c1ccncc1 | 10% | 36% |  |  |  | 
18 | CC(C)=NNc1nc(-c2ccc(F)cc2)cs1 | 0% | 34% |  |  |  | 
19 | C/C(=N/Nc1nc(-c2ccc(Cl)cc2)cs1)c1ccco1 | 2% | 26% |  |  |  | 
20 | CC(C)=NN=C1NC(=O)CS1 | 7% | 14% |  |  |  | 

Row | Compound | inhibition [1] | inhibition [2] | inhibition [3] | inhibition [4] | Activity (HCT-116) | Activity (U-937)
21 | C/C(=N/Nc1nc(-c2ccc(Cl)cc2)cs1)C1c2ccccc2-c2ccc(C(=O)O)cc21 (stereo unspecified) | 14% | 37% |  |  |  | 
22 | CC/C(C)=N/Nc1nc(-c2ccc(Cl)cc2)cs1 | 8% | 33% |  |  |  | 
23 | CCCCC/C(C)=N/Nc1nc(-c2ccc(Cl)cc2)cs1 | 16% | 5% |  |  |  | 
24 | Clc1ccc(-c2csc(N/N=C\c3ccncc3)n2)cc1 | 13% | 37% |  |  |  | 
25 | CC(C)=NNc1nc(-c2cccc([N+](=O)[O-])c2)cc(=O)[nH]1 |  | 4% |  |  |  | 
26 | C/C(=N/Nc1nc(-c2ccc(Cl)cc2)cs1)c1ccc2ccccc2c1 | 7% | 16% |  |  |  | 
27 | C/C(=N/Nc1nc(-c2ccc(Cl)cc2)cs1)c1cccs1 | 5% | 26% |  |  |  | 
28 | CC(C)=NNc1nc(-c2ccc(Br)cc2)cs1 | 13% | 42% | 53% | 63% |  | 
29 | C=CCC/C(C)=N/Nc1nc(-c2ccc(Cl)cc2)cs1 | 12% | 32% |  |  |  | 
30 | COc1ccc(-c2csc(NN=C(C)C)n2)cc1 | 5% | 21% |  |  |  | 
31 | CCC(C)/C(C)=N/Nc1nc(-c2ccc(Cl)cc2)cs1 (stereo unspecified) | 9% | 2% |  |  |  | 
32 | COc1cccc(-c2csc(NN=C(C)C)n2)c1 | 4% | 30% |  |  |  | 
33 | C/C(=N/Nc1nc(-c2ccc(Cl)cc2)cs1)c1cccnc1 | 11% | 1% |  |  |  | 
34 | CCC/C(C)=N/Nc1nc(-c2ccc(Cl)cc2)cs1 | 7% | 19% |  |  |  | 
35 | CCCCCC/C(C)=N/Nc1nc(-c2ccc(Cl)cc2)cs1 | 10% | 8% |  |  |  | 
36 | O=C1CSC(NN=C2CCCC2)=N1 | 1% | 0% |  |  |  | 
37 | CC(C)=NNc1nc(-c2ccc(Cl)cc2Cl)cs1 | 16% | 30% |  |  |  | 
38 | CC(C)=NNc1nc(C)cs1 | 3% | 13% |  |  |  | 
39 | CC(C)=NNc1nc(-c2ccc(Br)cc2)cc(=O)[nH]1 |  | 9% |  |  |  | 

Continued, in another order:

Row | inhibition [1] | inhibition [2] | inhibition [3] | inhibition [4] | Compound | Activity (HCT-116) | Activity (U-937)
40 | 3% | 4% |  |  | Nc1nc(-c2ccccc2)cs1 |  | 
41 |  | 14% |  |  | CC1CC/C(=N/Nc2nc(-c3cccc([N+](=O)[O-])c3)cc(=O)[nH]2)C1 (stereo unspecified) |  | 
42 | 0% | 20% |  |  | Clc1ccc(-c2csc(NN=C3CCCCCC3)n2)cc1 |  | 
43 | 9% | 7% |  |  | C/C(=N/Nc1nc(-c2ccc(Cl)cc2)cs1)c1ccccc1 |  | 
44 | 3% | 15% |  |  | Cc1sc(N/N=C2/CCC(C)C2)nc1-c1ccccc1 (stereo unspecified) |  | 
45 | 5% | 20% |  |  | CC(C)=NNc1nc(-c2ccccc2)c(C)s1 |  | 
46 | 0% | 27% |  |  | COc1ccc(-c2csc(N/N=C3\CCC[C@@H](C)C3)n2)cc1 |  | 
47 | 0% | 4% |  |  | CC1CC/C(=N/Nc2nc(-c3ccc4ccccc4c3)cs2)C1 (stereo unspecified) |  | 
48 | 2% | 32% |  |  | COc1ccc(-c2csc(N/N=C3/CCCC3C)n2)cc1 (stereo unspecified) |  | 
49 | 2% | 2% |  |  | Cc1sc(NN=C2CCCC2)nc1-c1ccccc1 |  | 
50 | 6% | 15% |  |  | Clc1ccc(-c2csc(NN=C3CCCCCCC3)n2)cc1 |  | 
51 | 0% | 16% |  |  | COc1ccc(-c2csc(NN=C3CCCCCC3)n2)cc1 |  | 
52 | 11% | 31% | 51% | 62% | COc1cccc(-c2csc(NN=C3CCCC3)n2)c1 |  | 
53 | 15% | 37% | 56% | 54% | c1ccc(-c2csc(NN=C3CCCC3)n2)cc1 |  | 
54 |  | 9% |  |  | O=c1cc(-c2cccc([N+](=O)[O-])c2)nc(NN=C2CCCC2)[nH]1 |  | 
55 | 0% | 20% |  |  | CC(C)=NNc1nc(-c2ccc(-c3ccccc3)cc2)cs1 |  | 
56 | 8% | 22% |  |  | CCOC(=O)c1csc(N/N=C2/CCC(C)C2)n1 (stereo unspecified) |  | 
57 | 0% | 27% |  |  | CC1CC/C(=N/Nc2nc(-c3ccc(Cl)cc3)cs2)C1 (stereo unspecified) | 11.5% | 29%
58 | 18% | 14% |  |  | CC1CC/C(=N/Nc2nc(-c3ccc(F)cc3F)cs2)C1 (stereo unspecified) |  | 
59 | 10% | 25% |  |  | CC(C)=NNc1nc(-c2ccc3ccccc3c2)cs1 |  | 
60 | 15% | 44% | 51% | 60% | O=[N+]([O-])c1cccc(-c2csc(NN=C3CCCC3)n2)c1 |  | 

Row | inhibition [1] | inhibition [2] | inhibition [3] | inhibition [4] | Compound | Activity (HCT-116) | Activity (U-937)
61 | 6% | 35% |  |  | CC1CC/C(=N/Nc2nc(-c3ccc(C#N)cc3)cs2)C1 (stereo unspecified) |  | 
62 | 1% | 34% | 47% | 61% | Clc1ccc(-c2csc(NN=C3CCCC3)n2)cc1 |  | 
63 |  | 4% |  |  | CC(C)=NNc1nc(-c2ccccc2)cc(=O)[nH]1 |  | 
64 | 0% | 14% |  |  | CC(C)=NNc1nc(-c2ccccc2)cs1 |  | 
65 | 4% | 19% |  |  | COc1ccc(-c2csc(N/N=C3/CCCC(C)C3)n2)cc1 (stereo unspecified) |  | 
66 | 0% | 0% |  |  | CC1(C)C=C/C(=N\Nc2nc(-c3ccc(Cl)cc3)cs2)CC1 |  | 
67 | 8% | 5% |  |  | CC1CC/C(=N/Nc2nc(-c3ccc(F)cc3)cs2)C1 (stereo unspecified) |  | 
68 | 0% | 27% |  |  | C[C@@H]1CCC/C(=N/Nc2nc(-c3ccc(Cl)cc3)cs2)C1 |  | 
69 | 11% | 33% | 47% | 57% | COc1ccc(-c2csc(NN=C3CCCC3)n2)cc1 |  | 
70 |  | 12% |  |  | CC1CC/C(=N/Nc2nc(-c3ccc(Br)cc3)cc(=O)[nH]2)C1 (stereo unspecified) |  | 
71 | 8% | 41% | 55% | 64% | CC1CC/C(=N/Nc2nc(-c3ccc(Cl)cc3)cc(=O)[nH]2)C1 (stereo unspecified) |  | 
72 |  | 0% |  |  | CC1CC/C(=N/Nc2nc(-c3ccccc3)cc(=O)[nH]2)C1 (stereo unspecified) |  | 
73 | 16% | 5% |  |  | NNc1nc(-c2ccccc2)cs1 |  | 
74 | 0% | 9% |  |  | CC1CCC/C(=N/Nc2nc(-c3ccc(Cl)cc3)cs2)C1 (stereo unspecified) |  | 
75 | 5% | 28% |  |  | COc1ccc(-c2csc(N/N=C3/CCC(C)C3)n2)cc1 (stereo unspecified) |  | 
76 | 2% | 33% |  |  | CC1CCC/C1=N/Nc1nc(-c2ccc(Cl)cc2)cs1 (stereo unspecified) |  | 
77 |  | 3% |  |  | O=c1cc(-c2ccccc2)nc(NN=C2CCCC2)[nH]1 |  | 
78 | 10% | 31% | 46% | 54% | O=c1cc(-c2ccc(Cl)cc2)nc(NN=C2CCCC2)[nH]1 |  | 
79 | 8% | 19% |  |  | c1ccc2cc(-c3csc(NN=C4CCCC4)n3)ccc2c1 |  | 
80 | 21% | 30% |  |  | Clc1ccc(-c2csc(NN=C3CCCC3)n2)c(Cl)c1 |  | 
81 | 30% | 0% |  |  | Cc1csc(NN=C2CCCC2)n1 |  | 
